≈ marks a conversion by molar mass, not a printed value.
Legend:
Assay type in all cases: functional
Aspergillus niger [1] = assay: Ratio of fluconazole MIC to compound MIC for Aspergillus niger ATCC 9029 after 24 hrs by broth microdilution method
Candida albicans [2] = assay: Ratio of fluconazole MIC to compound MIC for Candida albicans ATCC 2091 after 24 hrs by broth microdilution method
Aspergillus niger [3] = assay: Antifungal activity against Aspergillus niger ATCC 9029 after 24 hrs by broth microdilution method; conditions: ATCC 9029, 24 h
Outline: (§1)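 Broth dilution MIC, with fluconazole as the comparator. Each drug was serially diluted tenfold in BHI broth over nine tubes (10^-1 to 10^-9). Each tube received a suspension of stock culture diluted in BHI. Tubes were kept 24 h at 37 °C, and growth was judged by turbidity.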

Candida albicans [4] = assay: Antifungal activity against Candida albicans ATCC 2091 after 24 hrs by broth microdilution method; conditions: ATCC 2091, 24 h; outline: as §1
Pseudomonas aeruginosa = assay: Antibacterial activity against Pseudomonas aeruginosa ATCC 25619 after 24 hrs by broth microdilution method; conditions: ATCC 25619, 24 h
Outline: (§2)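 Broth dilution MIC, with ciprofloxacin as the comparator. Nine […] serial dilutions of each drug (10^-1 to 10^-9) were made in brain heart infusion (BHI) broth. Stock culture was diluted into BHI, and this suspension was added to each dilution tube. Tubes were incubated 24 h at 37 °C, and the MIC was read by turbidity.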

Escherichia coli = assay: Antibacterial activity against Escherichia coli ATCC 25922 after 24 hrs by broth microdilution method; conditions: ATCC 25922, 24 h; outline: as §2
Enterococcus faecalis = assay: Antibacterial activity against Enterococcus faecalis ATCC 35550 after 24 hrs by broth microdilution method; conditions: ATCC 35550, 24 h; outline: as §2
Staphylococcus aureus = assay: Antibacterial activity against Staphylococcus aureus ATCC 12598 after 24 hrs by broth microdilution method; conditions: ATCC 12598, 24 h; outline: as §2

## CCOC(=O)C(Cc1ccc(OCc2cc(=O)oc3ccc(OC)cc23)cc1)NC(=O)c1ccccc1 (stereo unspecified)
Aspergillus niger [1]
  Ratio: 40
Candida albicans [2]
  Ratio: 80
Aspergillus niger [3]
  MIC: 0.2 µg/mL (≈ 0.399 µM)
Candida albicans [4]
  MIC: 0.2 µg/mL (≈ 0.399 µM)
Pseudomonas aeruginosa
  MIC: 100 µg/mL (≈ 199 µM)
Escherichia coli
  MIC: 100 µg/mL (≈ 199 µM)
Enterococcus faecalis
  MIC: 0.4 µg/mL (≈ 0.798 µM)
Staphylococcus aureus
  MIC: 100 µg/mL (≈ 199 µM)

## CCOC(=O)C(Cc1ccc(OCc2cc(=O)oc3cc(C)ccc23)cc1)NC(=O)c1ccccc1 (stereo unspecified)
Aspergillus niger [1]
  Ratio: 40
Candida albicans [2]
  Ratio: 80
Aspergillus niger [3]
  MIC: 0.2 µg/mL (≈ 0.412 µM)
Candida albicans [4]
  MIC: 0.2 µg/mL (≈ 0.412 µM)
Pseudomonas aeruginosa
  MIC: 100 µg/mL (≈ 206 µM)
Escherichia coli
  MIC: 100 µg/mL (≈ 206 µM)
Enterococcus faecalis
  MIC: 0.8 µg/mL (≈ 1.65 µM)

## CCOC(=O)c1cc(O)c(OCc2cc(=O)oc3cc(C)ccc23)c(O)c1
Aspergillus niger [3]
  MIC: 100 µg/mL (≈ 270 µM)
Candida albicans [4]
  MIC: 100 µg/mL (≈ 270 µM)
Pseudomonas aeruginosa
  MIC: 100 µg/mL (≈ 270 µM)
Escherichia coli
  MIC: 100 µg/mL (≈ 270 µM)
Enterococcus faecalis
  MIC: 0.2 µg/mL (≈ 0.54 µM)
Staphylococcus aureus
  MIC: 12.5 µg/mL (≈ 33.8 µM)

## CCOC(=O)C(Cc1ccc(OCc2cc(=O)oc3c2ccc2ccccc23)cc1)NC(=O)c1ccccc1 (stereo unspecified)
Aspergillus niger [1]
  Ratio: 40
Aspergillus niger [3]
  MIC: 0.2 µg/mL (≈ 0.383 µM)
Candida albicans [4]
  MIC: 12.5 µg/mL (≈ 24 µM)
Pseudomonas aeruginosa
  MIC: 100 µg/mL (≈ 192 µM)
Escherichia coli
  MIC: 100 µg/mL (≈ 192 µM)
Enterococcus faecalis
  MIC: 0.2 µg/mL (≈ 0.383 µM)
Staphylococcus aureus
  MIC: 50 µg/mL (≈ 95.9 µM)

## CCOC(=O)c1cc(O)c(OCc2cc(=O)oc3cc(Cl)ccc23)c(O)c1
Aspergillus niger [3]
  MIC: 100 µg/mL (≈ 256 µM)
Candida albicans [4]
  MIC: 100 µg/mL (≈ 256 µM)
Pseudomonas aeruginosa
  MIC: 100 µg/mL (≈ 256 µM)
Escherichia coli
  MIC: 100 µg/mL (≈ 256 µM)
Enterococcus faecalis
  MIC: 3.12 µg/mL (≈ 8 µM)
Staphylococcus aureus
  MIC: 12.5 µg/mL (≈ 32 µM)

## O=C(O)c1cn(C2CC2)c2cc(N3CCNCC3)c(F)cc2c1=O [CIPROFLOXACIN]
Enterococcus faecalis
  MIC: 2 µg/mL (≈ 6.04 µM)
Staphylococcus aureus
  MIC: 2 µg/mL (≈ 6.04 µM)

## CCOC(=O)C(Cc1ccc(OCc2cc(=O)oc3ccc4ccccc4c23)cc1)NC(=O)c1ccccc1 (stereo unspecified)
Aspergillus niger [1]
  Ratio: 40
Aspergillus niger [3]
  MIC: 0.2 µg/mL (≈ 0.383 µM)
Candida albicans [4]
  MIC: 1.6 µg/mL (≈ 3.07 µM)
Escherichia coli
  MIC: 100 µg/mL (≈ 192 µM)
Enterococcus faecalis
  MIC: 0.4 µg/mL (≈ 0.767 µM)

## CCOC(=O)C(Cc1ccc(OCc2cc(=O)oc3c(C)c(C)ccc23)cc1)NC(=O)c1ccccc1 (stereo unspecified)
Aspergillus niger [1]
  Ratio: 40
Aspergillus niger [3]
  MIC: 0.2 µg/mL (≈ 0.4 µM)
Candida albicans [4]
  MIC: 0.8 µg/mL (≈ 1.6 µM)
Pseudomonas aeruginosa
  MIC: 100 µg/mL (≈ 200 µM)
Escherichia coli
  MIC: 100 µg/mL (≈ 200 µM)
Enterococcus faecalis
  MIC: 0.2 µg/mL (≈ 0.4 µM)
Staphylococcus aureus
  MIC: 100 µg/mL (≈ 200 µM)

## CCOC(=O)c1cc(O)c(OCc2cc(=O)oc3ccc(C)cc23)c(O)c1
Aspergillus niger [3]
  MIC: 100 µg/mL (≈ 270 µM)
Candida albicans [4]
  MIC: 100 µg/mL (≈ 270 µM)
Pseudomonas aeruginosa
  MIC: 100 µg/mL (≈ 270 µM)
Escherichia coli
  MIC: 100 µg/mL (≈ 270 µM)
Enterococcus faecalis
  MIC: 0.2 µg/mL (≈ 0.54 µM)
Staphylococcus aureus
  MIC: 1.6 µg/mL (≈ 4.32 µM)

## CCOC(=O)c1cc(O)c(OCc2cc(=O)oc3ccc(Cl)cc23)c(O)c1
Aspergillus niger [3]
  MIC: 100 µg/mL (≈ 256 µM)
Candida albicans [4]
  MIC: 100 µg/mL (≈ 256 µM)
Pseudomonas aeruginosa
  MIC: 100 µg/mL (≈ 256 µM)
Escherichia coli
  MIC: 100 µg/mL (≈ 256 µM)
Enterococcus faecalis
  MIC: 0.2 µg/mL (≈ 0.512 µM)
Staphylococcus aureus
  MIC: 0.4 µg/mL (≈ 1.02 µM)

## CCOC(=O)c1cc(O)c(OCc2cc(=O)oc3c(C)c(C)ccc23)c(O)c1
Aspergillus niger [3]
  MIC: 100 µg/mL (≈ 260 µM)
Candida albicans [4]
  MIC: 100 µg/mL (≈ 260 µM)
Pseudomonas aeruginosa
  MIC: 100 µg/mL (≈ 260 µM)
Escherichia coli
  MIC: 100 µg/mL (≈ 260 µM)
Enterococcus faecalis
  MIC: 0.2 µg/mL (≈ 0.52 µM)
Staphylococcus aureus
  MIC: 0.2 µg/mL (≈ 0.52 µM)

## CCOC(=O)C(Cc1ccc(OCc2cc(=O)oc3cc(OC)ccc23)cc1)NC(=O)c1ccccc1 (stereo unspecified)
Aspergillus niger [1]
  Ratio: 40
Candida albicans [2]
  Ratio: 80
Aspergillus niger [3]
  MIC: 0.2 µg/mL (≈ 0.399 µM)
Candida albicans [4]
  MIC: 0.2 µg/mL (≈ 0.399 µM)
Pseudomonas aeruginosa
  MIC: 100 µg/mL (≈ 199 µM)
Escherichia coli
  MIC: 100 µg/mL (≈ 199 µM)
Enterococcus faecalis
  MIC: 0.8 µg/mL (≈ 1.6 µM)
Staphylococcus aureus
  MIC: 100 µg/mL (≈ 199 µM)

## CCOC(=O)C(Cc1ccc(OCc2cc(=O)oc3cc(C)cc(C)c23)cc1)NC(=O)c1ccccc1 (stereo unspecified)
Aspergillus niger [1]
  Ratio: 40
Aspergillus niger [3]
  MIC: 0.2 µg/mL (≈ 0.4 µM)
Candida albicans [4]
  MIC: 1.6 µg/mL (≈ 3.2 µM)
Pseudomonas aeruginosa
  MIC: 100 µg/mL (≈ 200 µM)
Escherichia coli
  MIC: 100 µg/mL (≈ 200 µM)
Enterococcus faecalis
  MIC: 0.2 µg/mL (≈ 0.4 µM)

## CCOC(=O)c1cc(O)c(OCc2cc(=O)oc3c2ccc2ccccc23)c(O)c1
Aspergillus niger [3]
  MIC: 100 µg/mL (≈ 246 µM)
Candida albicans [4]
  MIC: 100 µg/mL (≈ 246 µM)
Pseudomonas aeruginosa
  MIC: 100 µg/mL (≈ 246 µM)
Escherichia coli
  MIC: 100 µg/mL (≈ 246 µM)
Enterococcus faecalis
  MIC: 0.2 µg/mL (≈ 0.492 µM)
Staphylococcus aureus
  MIC: 1.6 µg/mL (≈ 3.94 µM)

## OC(Cn1cncn1)(Cn1cncn1)c1ccc(F)cc1F [FLUCONAZOLE]
Aspergillus niger [3]
  MIC: 8 µg/mL (≈ 26.1 µM)
Candida albicans [4]
  MIC: 16 µg/mL (≈ 52.2 µM)

## CCOC(=O)C(Cc1ccc(OCc2cc(=O)oc3ccc(C)cc23)cc1)NC(=O)c1ccccc1 (stereo unspecified)
Aspergillus niger [1]
  Ratio: 40
Candida albicans [2]
  Ratio: 80
Aspergillus niger [3]
  MIC: 0.2 µg/mL (≈ 0.412 µM)
Candida albicans [4]
  MIC: 0.2 µg/mL (≈ 0.412 µM)
Pseudomonas aeruginosa
  MIC: 100 µg/mL (≈ 206 µM)
Escherichia coli
  MIC: 100 µg/mL (≈ 206 µM)
Enterococcus faecalis
  MIC: 0.8 µg/mL (≈ 1.65 µM)
Staphylococcus aureus
  MIC: 100 µg/mL (≈ 206 µM)

## CCOC(=O)C(Cc1ccc(OCc2cc(=O)oc3cc(Cl)ccc23)cc1)NC(=O)c1ccccc1 (stereo unspecified)
Aspergillus niger [1]
  Ratio: 40
Aspergillus niger [3]
  MIC: 0.2 µg/mL (≈ 0.395 µM)
Candida albicans [4]
  MIC: 50 µg/mL (≈ 98.8 µM)
Pseudomonas aeruginosa
  MIC: 100 µg/mL (≈ 198 µM)
Enterococcus faecalis
  MIC: 0.2 µg/mL (≈ 0.395 µM)

## CCOC(=O)c1cc(O)c(OCc2cc(=O)oc3ccc4ccccc4c23)c(O)c1
Aspergillus niger [3]
  MIC: 100 µg/mL (≈ 246 µM)
Candida albicans [4]
  MIC: 100 µg/mL (≈ 246 µM)
Pseudomonas aeruginosa
  MIC: 100 µg/mL (≈ 246 µM)
Escherichia coli
  MIC: 100 µg/mL (≈ 246 µM)
Enterococcus faecalis
  MIC: 0.2 µg/mL (≈ 0.492 µM)
Staphylococcus aureus
  MIC: 0.4 µg/mL (≈ 0.984 µM)

## CCOC(=O)c1cc(O)c(OCc2cc(=O)oc3cc(OC)ccc23)c(O)c1
Aspergillus niger [3]
  MIC: 100 µg/mL (≈ 259 µM)
Candida albicans [4]
  MIC: 100 µg/mL (≈ 259 µM)
Pseudomonas aeruginosa
  MIC: 100 µg/mL (≈ 259 µM)
Escherichia coli
  MIC: 100 µg/mL (≈ 259 µM)
Enterococcus faecalis
  MIC: 0.8 µg/mL (≈ 2.07 µM)
Staphylococcus aureus
  MIC: 1.6 µg/mL (≈ 4.14 µM)

## CCOC(=O)c1cc(O)c(OCc2cc(=O)oc3ccc(OC)cc23)c(O)c1
Aspergillus niger [3]
  MIC: 100 µg/mL (≈ 259 µM)
Candida albicans [4]
  MIC: 100 µg/mL (≈ 259 µM)
Pseudomonas aeruginosa
  MIC: 100 µg/mL (≈ 259 µM)
Escherichia coli
  MIC: 100 µg/mL (≈ 259 µM)
Enterococcus faecalis
  MIC: 0.2 µg/mL (≈ 0.518 µM)
Staphylococcus aureus
  MIC: 0.8 µg/mL (≈ 2.07 µM)

## CCOC(=O)C(Cc1ccc(OCc2cc(=O)oc3ccc(Cl)cc23)cc1)NC(=O)c1ccccc1 (stereo unspecified)
Aspergillus niger [1]
  Ratio: 40
Aspergillus niger [3]
  MIC: 0.2 µg/mL (≈ 0.395 µM)
Candida albicans [4]
  MIC: 50 µg/mL (≈ 98.8 µM)
Pseudomonas aeruginosa
  MIC: 100 µg/mL (≈ 198 µM)
Enterococcus faecalis
  MIC: 0.2 µg/mL (≈ 0.395 µM)
Staphylococcus aureus
  MIC: 100 µg/mL (≈ 198 µM)

## CCOC(=O)c1cc(O)c(OCc2cc(=O)oc3cc(C)cc(C)c23)c(O)c1
Aspergillus niger [3]
  MIC: 100 µg/mL (≈ 260 µM)
Candida albicans [4]
  MIC: 100 µg/mL (≈ 260 µM)
Pseudomonas aeruginosa
  MIC: 100 µg/mL (≈ 260 µM)
Escherichia coli
  MIC: 100 µg/mL (≈ 260 µM)
Enterococcus faecalis
  MIC: 0.2 µg/mL (≈ 0.52 µM)
Staphylococcus aureus
  MIC: 0.8 µg/mL (≈ 2.08 µM)

— ChEMBL document CHEMBL3085670, “Synthesis, biological evaluation and docking studies of 4-aryloxymethyl coumarins derived from substructures and degradation products of vancomycin” (2013)
